Assay results gathered from unrelated publications.
Compare with care: the assays were run in different laboratories.
Target: Activin receptor type-1B (ACVR1B, Homo sapiens, UniProt P36896)
Sequence (P36896 24-505, as in one of the studies): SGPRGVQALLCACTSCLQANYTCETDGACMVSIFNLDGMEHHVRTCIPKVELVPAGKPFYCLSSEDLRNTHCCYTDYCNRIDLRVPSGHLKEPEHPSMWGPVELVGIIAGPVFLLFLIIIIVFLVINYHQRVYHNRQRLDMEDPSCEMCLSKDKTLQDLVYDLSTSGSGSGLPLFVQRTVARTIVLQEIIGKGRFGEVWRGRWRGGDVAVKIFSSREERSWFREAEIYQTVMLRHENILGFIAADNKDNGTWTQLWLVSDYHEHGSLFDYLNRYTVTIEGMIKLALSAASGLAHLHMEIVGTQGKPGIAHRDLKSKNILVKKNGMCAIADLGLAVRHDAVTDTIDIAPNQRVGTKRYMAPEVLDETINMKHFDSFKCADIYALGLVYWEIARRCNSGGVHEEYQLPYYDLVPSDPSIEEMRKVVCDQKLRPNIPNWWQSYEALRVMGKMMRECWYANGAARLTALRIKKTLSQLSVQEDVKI

C#Cc1n[nH]c2c(-c3cn([C@@H](C)c4ccccn4)c(=O)[nH]c3=O)cc(F)cc12 — inhibition (enzyme activity; inhibitor; 0.1 µM): -3.4%
Cc1nn(C)cc1-c1nc2c(N3CCN(Cc4ccc(Cl)cc4)CC3)c(Cl)cnc2[nH]1 — remaining binding (binding; competition with immobilised ligand; 1 µM): 68%
COc1ncccc1-c1cnn2ccc(N3CCN(C(=O)OC(C)C)CC3)nc12 — remaining binding (binding; competition with immobilised ligand; 1 µM): 93%
O=c1[nH]c2ccccc2n1C1CCN(Cc2ccc(-c3[nH]c4cc5ncnc5cc4nc3-c3ccccc3)cc2)CC1 — remaining signal (cell-free assay; 0.5 µM): 111%
C#Cc1n[nH]c2c(-c3cn([C@@H](C)c4ccccc4)c(=O)[nH]c3=O)cc(F)cc12 — inhibition (enzyme activity; inhibitor; 0.1 µM): -3.3%
Cn1cc(-c2cc(F)cc(N3CCn4c(cc5c4CCCC5)C3=O)c2CO)cc(Nc2ccc(N3CCN(C4COC4)CC3)cn2)c1=O — inhibition (enzyme activity; inhibitor; 0.1 µM): -1%
N#CC1(c2ccccn2)CCN(Cc2cc(C(=O)O)c(=O)n3ccccc23)CC1 — remaining binding (cell-free assay; competition with immobilised ligand; 1 µM): 94%
COc1cc(Nc2ncc(F)c(Nc3ccc4c(n3)NC(=O)C(C)(C)O4)n2)cc(OC)c1OC — inhibition (binding; competition with immobilised ligand; 10 µM): 55%
Cn1cncc1[C@](O)(COc1ccc(C#N)cc1-c1ccc(OC(F)(F)F)cc1)c1ccc(C#N)cc1 — remaining binding (cell-free assay; competition with immobilised ligand; 1 µM): 87%
Cn1cc(-c2cccc(N3CCc4c(sc5c4CC(C)(C)C5)C3=O)c2CO)cc(Nc2ccncn2)c1=O — inhibition (enzyme activity; inhibitor; 1 µM): -5%
Nc1ncc(-c2nc(N3CCOCC3)nc(N3CCOCC3)n2)c(C(F)F)n1 — remaining binding (binding; competition with immobilised ligand; 10 µM): 94%
CC(C)(C)c1cc(C=C(C#N)C#N)cc(Br)c1O — remaining activity (enzyme activity; inhibitor; 0.5 µM): 108%
